Source: PubChem BioAssay (several laboratories)
Yeast growth inh: reduces growth of yeast BB579 in restrictive medium; inhibition, % at 10 µM; 140,000 tested, 0.51% active; S. cerevisiae BB579 growth, OD615, 48 h;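 active = inhibition above a set limit, 3 SD over the mean compound inhibition, cut at about 44% in these data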
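Test system: S. cerevisiae DeaD strain BB579 yeast; Medium: restrictive CSMM-D medium; Compound: one dose, 10 µM compound with 0.25% DMSO; Incubation: 4 h cell preincubation, 48 h compound exposure, 30 °C humidified; Signal: OD at 615 nm; Benchmarks: amphotericin B at 10 µg/mL as positive control.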
S1P3 antag: antagonists of human S1P3 receptor; 170,000 tested, 0.27% active; CHO S1P3 NFAT-BLA reporter, FRET fluorescence, antagonist mode; Q99500; inhibition, % at 4.98 µM;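 active = inhibition above the plate cutoff, the mean inhibition of test wells on that plate plus 3 SD, cut at about 28% in these data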;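 note: cells challenged with S1P at its EC80 of 0.8 µM; blue over green emission ratio from cleaved BLA substrate after 4 h stimulation; 0% = S1P-stimulated wells and 100% = unstimulated DMSO-only wells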
Target sequence (Q99500 whole entry, looked up): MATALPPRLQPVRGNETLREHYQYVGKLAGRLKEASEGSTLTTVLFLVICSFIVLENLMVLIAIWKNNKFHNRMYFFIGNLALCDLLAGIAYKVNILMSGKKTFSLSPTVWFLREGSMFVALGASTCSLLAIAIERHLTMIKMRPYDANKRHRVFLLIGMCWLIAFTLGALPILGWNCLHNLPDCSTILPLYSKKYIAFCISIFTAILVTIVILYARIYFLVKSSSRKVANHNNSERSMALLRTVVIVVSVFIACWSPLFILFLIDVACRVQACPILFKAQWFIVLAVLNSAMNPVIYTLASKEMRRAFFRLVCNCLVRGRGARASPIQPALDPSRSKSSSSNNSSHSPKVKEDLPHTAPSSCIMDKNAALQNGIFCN
Yeast lifespan up: yeast lifespan extension; S. cerevisiae growth with nicotinamide, OD615; deaD strain in restrictive glucose medium; inhibition of the nicotinamide effect, % at 10 µM; 130,000 tested, 0.68% active;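 active = inhibition above a set limit, placed 3 SD over the median of all compounds, cut at about 26% in these data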;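 note: 0% = nicotinamide-treated wells and 100% = cells grown without nicotinamide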
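Buffer or medium: CSMM-D glucose medium, restrictive; test system: modified budding yeast, DeaD strain; compound: single dose 10 µM compound, 0.25% DMSO; schedule: culture preincubation 4 h, compound exposure 48 h, both 30 °C; detection: optical density (absorbance) at 615 nm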
Numbers without * were called inactive; . = not tested or not shown. Shown are actives, neighbours in structure and some others; about 0.98% of the full set was active somewhere.

SMILES | Yeast growth inh | S1P3 antag | Yeast lifespan up
O=C(CN1CCOCC1)Nc1ccccc1Sc1ccccc1 | -28.1 | 0.6 | 2.2
CC(C)C(=O)NC(c1cccs1)c1cc([N+](=O)[O-])c2cccnc2c1O (stereo unspecified) | 1.1 | -19.6 | -13.0
COc1cc(C2c3c(oc4ccc(C)cc4c3=O)C(=O)N2c2cc(C)ccn2)cc(OC)c1OC (stereo unspecified) | . | 99.0* | .
CCc1cccc2c(C(=O)CN3C(=O)NC(C)(c4cccc5ccccc45)C3=O)c[nH]c12 (stereo unspecified) | . | 12.7 | .
CCOC(=O)C1CC(=O)c2cc(OC)c(OC)cc2C1 (stereo unspecified) | . | 13.1 | .
CCOC(=O)c1c(/N=C/c2cccc([N+](=O)[O-])c2O)sc(C)c1C | 75.3* | 15.5 | -5.7
O=Cc1ccccc1OS(=O)(=O)c1ccccc1 | -24.2 | 0.2 | 49.5*
CC(C)OC(=O)CC1C(=O)NCCN1C(=S)NC(=O)c1cccs1 (stereo unspecified) | . | -10.4 | .
CC(=O)CCc1c(C)c2cc(C)ccc2[nH]c1=O | -31.0 | -10.8 | -8.2
O=C(CCCC(=O)N(CC(=O)NC1CCCCC1)Cc1ccc2c(c1)OCO2)Nc1ccccn1 | -26.5 | 21.1 | 28.2*
O=S(=O)(c1cccs1)N1CCN(CC(O)COC2CCCc3ccccc32)CC1 (stereo unspecified) | 4.2 | 100.1* | -9.0
O=C(NN1C(=O)c2ccccc2C1=O)c1ccncc1 | . | -17.8 | .
CNS(=O)(=O)c1ccc(NC(=S)Nc2ccc3c(c2)OCO3)cc1 | . | 5.0 | .
Cc1nn(C)c(C)c1CN(C)S(=O)(=O)c1ccc2ccccc2c1 | -23.2 | . | .
CC(Sc1n[nH]c(N)n1)c1nc2scc(-c3cccs3)c2c(=O)[nH]1 (stereo unspecified) | 2.4 | . | -2.0
CC(C)NC(=O)N(O)C1N(Cc2ccc3c(c2)OCO3)C(=S)SC1(C)C (stereo unspecified) | -55.1 | 5.5 | -6.4
Cc1cnc(NC(=O)COc2cccc3c2OC(C)(C)C3)s1 | -29.4 | . | -20.4
CCOC(=O)c1c(-c2ccc(F)cc2)csc1NC(=O)CCN1CCOCC1 | 17.8 | -0.4 | -8.0
O=C(CC1COc2ccccc2O1)NCCc1ccccc1 (stereo unspecified) | -27.2 | . | -13.9
C=CCn1c(=O)c(C(=O)NCCNCC)c(O)c2ccccc21 | -5.7 | -44.4 | 31.4*
COCCn1c(SCC(=O)Nc2nnc(C)s2)nnc1-c1ccco1 | . | 0.7 | .
O=C1C2CCCN2C(c2ccc(F)cc2)N1c1cccc(Cl)c1 (stereo unspecified) | -31.2 | -31.8 | -3.8
COc1ccc(S(=O)(=O)N2CCCC2)c(Cl)c1Cl | . | 1.6 | .
CCC[C@@H](NS(=O)(=O)c1ccc(C)cc1)C(=O)Oc1ccc2c3c(c(=O)oc2c1)CCC3 | -9.0 | 3.8 | -0.6
COc1ccc(N2CSC3=C(C#N)C(c4cccc(OC)c4OC)CC(=O)N3C2)cc1 (stereo unspecified) | -3.3 | 98.9* | -3.5
SMILES | Yeast growth inh | S1P3 antag | Yeast lifespan up
Cn1nc(C(=O)NCc2ccc(F)cc2)c2ccccc2c1=O | 15.7 | 90.6* | -22.3
Cc1ccc2c(c1)-c1nc3ccccc3cc1C2=NC1CCCCC1 | 47.0* | 0.2 | -9.6
O=C(c1ccccc1)C1C(c2ccccc2)C1[N+](=O)[O-] (stereo unspecified) | . | 21.2 | .
Cc1ccc(-n2cnc3cc(NCc4cccs4)ccc32)cc1 | 49.9* | . | -20.8
COc1ccc(OC)c2c1C(=O)c1ccccc1C2=O | 22.6 | . | -2.7
CC1(C)CC(=O)c2sc(NS(=O)(=O)c3ccccc3)nc2C1 | . | 2.4 | .
Nc1cccc2c1C(=O)N(C(=O)c1ccc(Cl)c(S(=O)(=O)N3CCCCCC3)c1)C2=O | -48.2 | . | 75.4*
c1cc2c(cc1C1CCCCC1)c1c3n2CCCNC3CCC1 (stereo unspecified) | 68.1* | . | .
Cc1ccc(C(=O)NNC(=S)NC(=O)c2ccc(Cl)cc2)cc1 | -32.3 | . | 95.0*
COc1cc(OC)c(-c2c3cc(O)c(=O)cc-3oc3cc(O)c(O)cc23)cc1OC | 3.8 | 12.1 | 8.5
CC1(C)CC(=O)C(C=NCCN2CCN(C(=S)Nc3ccccc3)CC2)=C(O)C1 | -19.0 | . | -17.5
CN1C(=O)C2(OCC(COc3ccc(Cl)cc3)O2)c2ccccc21 (stereo unspecified) | -50.4 | 13.1 | -8.8
CCOC(=O)Cn1cc(/C=C/[N+](=O)[O-])c2ccccc21 | . | -18.6 | .
COCCN1C(=O)c2ccccc2C(C(=O)N2CCN(c3ccccn3)CC2)C1c1ccc(F)cc1 (stereo unspecified) | -20.9 | . | -1.5
CC1=CS(=O)(=O)CC1Sc1nc2ccccc2[nH]1 (stereo unspecified) | -58.9 | . | 68.2*
Nc1cccc2c1C(=O)N(C(=O)c1cccc(S(=O)(=O)N3CCCCCC3)c1)C2=O | -25.1 | . | 28.0
COc1ccc(N)c2c1C(=O)c1ccccc1C2=O | 70.6* | 12.5 | -8.9
Cc1ccc(C(NC(=O)C(C)C)c2cc([N+](=O)[O-])c3cccnc3c2O)cc1 (stereo unspecified) | 85.8* | -4.0 | -3.4
Cc1ccc(C(CC(=O)c2ccc(Cl)cc2)C(=O)O)cc1 (stereo unspecified) | . | -1.3 | .
C/C(=N\OCC(=O)Nc1ccc2c(c1)OCCO2)c1ccc2c(c1)OCCO2 | 0.1 | -15.8 | -4.6
CSc1nc(N(C)C)nc(N(C#N)CCOC(C)=O)n1 | . | 5.0 | .
Cc1cc(C)c2nc(-c3ccccn3)cc(C(=O)Nc3cc(C)on3)c2c1 | -47.7 | 54.1* | -18.2
O=C1c2ccccc2-c2onc3ccc(NCCCn4ccnc4)c1c23 | -44.4 | -4.6 | 79.7*
O=C(NC(=S)NNC(=O)c1ccc(Cl)cc1Cl)c1cccnc1 | -5.8 | -7.6 | 44.0*
O=[N+]([O-])c1ccc(N=Nc2ccc(O)cc2O)cc1 | 82.6* | . | -11.8
SMILES | Yeast growth inh | S1P3 antag | Yeast lifespan up
O=[N+]([O-])c1ccc(N=NN(CCO)CCO)cc1 | -15.0 | 0.5 | 6.3
Cc1cccc(N2C(=O)C(Oc3ccc(Cl)cc3Cl)C2C=O)c1C (stereo unspecified) | -27.2 | -8.3 | 50.6*
CCOC(=O)N1CCN(S(=O)(=O)c2ccc(OCC)cc2)CC1 | -22.1 | . | 3.9
CCOC(=O)c1c(-c2ccc(-c3ccccc3)cc2)csc1NC(=O)CCN1CCOCC1 | 94.6* | -11.6 | -8.5
Cc1nc2ccccc2n1-c1ccccc1 | -25.3 | -13.8 | 54.0*
Cc1cc(NC(=O)CCC(=O)N(CC(=O)NC2CCCC2)Cc2ccc3c(c2)OCO3)no1 | . | -7.0 | .
Cc1cc(/C=N/n2cnnc2)c(C)n1-c1ccc(Cl)cc1 | 2.5 | -25.0 | 2.7
O=C1NCCCc2c1oc1ccc(O)cc21 | -7.3 | -23.8 | -6.8
CCOC(=O)c1cnc(-n2nc(C)cc2C)nc1NCCc1ccccc1 | 52.3* | 17.3 | -14.9
COc1cc(C(F)(F)F)c(C(=O)N(C)Cc2ccc(Cl)c(Cl)c2)cn1 | . | -0.2 | .
COc1ccc(C(=O)NC(=S)NNC(=O)c2cnccn2)cc1 | 81.3* | -9.8 | 1.6
COC(=O)C(C(=O)OC)c1ncccc1[N+](=O)[O-] | . | -11.2 | .
CC1(C)CC(=O)C(C=NCCN2CCN(C(=O)c3ccc(Br)cc3)CC2)=C(O)C1 | -4.3 | . | .
C=C(CCC(=O)c1ccccc1)C(=O)c1ccccc1 | -29.0 | -7.9 | 30.6*
C/C(=N/O)c1ccccn1 | . | 7.9 | .
CCCCC(=O)Nc1cc(Cl)ccc1C(=O)O | . | 7.4 | .
CC1=CC(=O)C=C(C)C1=NOC(=O)c1cccc([N+](=O)[O-])c1 | 6.0 | . | -3.1
CCn1cc(C2=NC(CC(C)C)CO2)c2ccccc21 (stereo unspecified) | . | 3.5 | .
Nc1nonc1-c1noc(CCCN2C(=O)c3ccccc3C2=O)n1 | -30.4 | 14.5 | -0.7
O=S(=O)(c1ccc(OCC(O)CN2CCc3ccccc3C2)cc1)N1CCOCC1 (stereo unspecified) | -71.3 | 5.4 | -10.0
